Assay results reported in ChEMBL document CHEMBL3232816, “Substituted E-3-(3-indolylmethylene)1,3-dihydroindol-2-ones with antiproliferative activity. Study of the effects on HL-60 leukemia cells” (2014).
Structures can show the parent of a compound that is named as a salt.

Key:
Assay type in all cases: functional
[1] = Cytotoxicity against human CNS cancer cells after 48 hrs; settings: Cancer cell lines; for CC50: read-out: LC50 (the source's name)
Procedure, shortened: (§1)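 NCI 60-line panel. Compounds were dissolved in DMSO and tested at five 10-fold dilutions, the highest 10^-4 M (10^-3 M where footnoted), over 48 h of incubation. The readouts were GI50, TGI and LC50 in μM, with the panel mean also given. Only compounds passing a 10^-5 M single-dose prescreen were tested; some were repeated and averaged over two experiments.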

[2] = Cytotoxicity against human NSCLC cells after 48 hrs; procedure, shortened: as §1
[3] = Cytotoxicity against human colon cancer cells after 48 hrs; settings: Cancer cell lines; for CC50: read-out: LC50 (the source's name); procedure, shortened: as §1
[4] = Cytotoxicity against human renal cancer cells after 48 hrs; settings: Cancer cell lines; procedure, shortened: as §1
[5] = Cytotoxicity against human breast cancer cells after 48 hrs; settings: Cancer cell lines; for CC50: read-out: LC50 (the source's name); procedure, shortened: as §1
[6] = Cytotoxicity against human prostate cancer cells after 48 hrs; settings: Cancer cell lines; for CC50: read-out: LC50 (the source's name); procedure, shortened: as §1
[7] = Cytotoxicity against human ovarian cancer cells after 48 hrs; settings: Cancer cell lines; procedure, shortened: as §1
[8] = Cytotoxicity against human melanoma cells after 48 hrs; settings: Melanoma cell; procedure, shortened: as §1
[9] = Cytotoxicity against human leukemia cells after 48 hrs; settings: for GI50 / TGI: Leukemia cell; procedure, shortened: as §1

SMILES | GI50 [1] [µM] | TGI [1] [µM] | GI50 [2] [µM] | TGI [2] [µM] | GI50 [3] [µM] | TGI [3] [µM] | GI50 [4] [µM] | GI50 [5] [µM] | TGI [5] [µM] | GI50 [6] [µM] | TGI [6] [µM] | GI50 [7] [µM] | GI50 [8] [µM] | TGI [8] [µM] | GI50 [9] [µM] | TGI [9] [µM] | CC50 [1] [µM] | CC50 [3] [µM] | TGI [4] [µM] | TGI [7] [µM] | further results
COc1ccc2c(c1)/C(=C\c1c(Cl)n(Cc3cc(OC)c(OC)c(OC)c3)c3cc(C)c(OC)cc13)C(=O)N2 | 16.2 | 75.9 | 20.4 | 97.7 | 11 | 85.1 | 29.5 | 10.2 | 57.5 | 14.5 | 95.5 | 33.1 | 14.8 | 75.9 | 6.17 | 77.6 |  |  |  |  | 
COc1c(/C=C2/C(=O)Nc3ccccc32)c2ccccc2n1-c1ccccc1 | 2.19 | 8.51 | 2.14 | 8.32 | 1.05 | 3.24 | 1.12 | 1.23 | 4.47 | 1.12 | 3.47 | 1.38 | 1.48 | 3.98 | 0.52 | 2.63 | 30.9 | 7.94 | 4.07 | 4.07 | LC50 [2]: 27.5 µM; LC50 [4]: 13.2 µM; CC50 [5]: 27.5 µM; CC50 [6]: 19.1 µM; LC50 [7]: 15.8 µM; LC50 [8]: 10.5 µM; LC50 (concentration giving 50% net cell kill) [9]: 50.1 µM
COc1cc2c(/C=C3/C(=O)Nc4ccc(Cl)cc43)c(Cl)n(Cc3cc(OC)c(OC)c(OC)c3)c2cc1C | 2.34 | 6.03 | 2.29 | 5.89 | 2.19 | 5.62 | 2.95 | 2.09 | 5.5 | 1.78 | 3.89 | 3.72 | 2.29 | 5.75 | 1.86 | 4.79 | 23.4 | 29.5 | 7.24 | 13.8 | LC50 [2]: 16.2 µM; LC50 [4]: 18.6 µM; CC50 [5]: 22.4 µM; CC50 [6]: 8.91 µM; LC50 [7]: 39.8 µM; LC50 [8]: 17.8 µM; LC50 (concentration giving 50% net cell kill) [9]: 15.8 µM
COc1ccc2c(c1)/C(=C\c1c(OC)n(-c3ccccc3)c3ccccc13)C(=O)N2 | 0.98 | 9.55 | 2.51 | 17.4 | 1.74 | 11 | 2.29 | 0.63 | 7.24 | 2.63 | 13.2 | 2 | 2.4 | 17 | 0.76 | 4.47 | 38.9 | 42.7 | 17.4 | 17.4 | LC50 [2]: 63.1 µM; LC50 [4]: 63.1 µM; CC50 [5]: 47.9 µM; CC50 [6]: 52.5 µM; LC50 [7]: 66.1 µM; LC50 [8]: 50.1 µM; LC50 (concentration giving 50% net cell kill) [9]: 58.9 µM
O=C1Nc2ccc(Cl)cc2/C1=C\c1c(Cl)n(CCCc2ccccc2)c2ccccc12 | 2.82 | 10.2 | 2.24 | 8.91 | 1.95 | 5.62 | 1.86 | 2.19 | 9.12 | 2 | 6.46 | 2.45 | 2.04 | 5.75 | 2.88 | 81.3 | 50.1 | 19.1 | 9.77 | 23.4 | LC50 [2]: 28.8 µM; LC50 [4]: 17.8 µM; CC50 [5]: 42.7 µM; CC50 [6]: 34.7 µM; LC50 [7]: 60.3 µM; LC50 [8]: 35.5 µM
COc1cc2c(c(OC)c1OC)/C(=C\c1c(Cl)[nH]c3ccccc13)C(=O)N2 | 1.58 | 6.31 | 1.86 | 9.12 | 1.29 | 4.27 | 1.35 | 1.62 | 8.13 | 1.17 | 5.5 | 1.51 | 1.86 | 6.61 | 0.55 | 7.08 | 35.5 | 18.2 | 5.37 | 9.77 | LC50 [2]: 67.6 µM; LC50 [4]: 36.3 µM; CC50 [5]: 66.1 µM; LC50 [7]: 77.6 µM; LC50 [8]: 30.9 µM; LC50 (concentration giving 50% net cell kill) [9]: 42.7 µM
COc1cc2c(/C=C3/C(=O)Nc4cccc(Cl)c43)c(Cl)n(Cc3cc(OC)c(OC)c(OC)c3)c2cc1C | 3.02 | 12.6 | 3.24 | 12 | 2.88 | 10 | 3.24 | 2.95 | 15.1 | 1.91 | 5.13 | 3.98 | 2.88 | 8.91 | 2.45 | 14.1 | 40.7 | 51.3 | 11.8 | 22.9 | LC50 [2]: 47.9 µM; LC50 [4]: 45.7 µM; CC50 [5]: 61.7 µM; CC50 [6]: 17.4 µM; LC50 [7]: 66.1 µM; LC50 [8]: 51.3 µM; LC50 (concentration giving 50% net cell kill) [9]: 51.3 µM
O=C1Nc2ccccc2/C1=C\c1c(Cl)n(Cc2ccccc2)c2ccccc12 | 16.6 | 47.9 | 14.8 | 57.5 | 19.9 | 60.3 | 20.4 | 12.9 | 64.6 | 20.4 | 55 | 20.9 | 8.91 | 32.4 | 3.63 | 21.4 | 93.3 | 95.5 | 70.8 | 66.1 | LC50 [7]: 95.5 µM; LC50 [8]: 87.1 µM; LC50 (concentration giving 50% net cell kill) [9]: 75.9 µM
CC[C@]1(O)C[C@H]2CN(CCc3c([nH]c4ccccc34)[C@@](C(=O)OC)(c3cc4c(cc3OC)N(C=O)[C@H]3[C@@](O)(C(=O)OC)[C@H](OC(C)=O)[C@]5(CC)C=CCN6CC[C@]43[C@@H]65)C2)C1 [VINCRISTINE SULFATE] | 0.13 |  | 0.25 |  | 0.1 |  | 0.32 | 0.32 |  | 0.13 |  | 0.32 | 0.16 |  | 0.1 |  |  |  |  |  | 
COc1c(/C=C2/C(=O)Nc3ccc(Cl)cc32)c2ccccc2n1-c1ccccc1 | 5.25 | 19.1 | 9.55 | 24.6 | 6.31 | 25.7 | 8.51 | 4.27 | 13.8 | 9.33 | 24 | 8.51 | 5.62 | 18.2 | 2.34 | 8.91 | 52.5 | 60.3 | 21.9 | 24 | LC50 [2]: 57.5 µM; LC50 [4]: 51.3 µM; CC50 [5]: 52.5 µM; CC50 [6]: 60.3 µM; LC50 [7]: 66.1 µM; LC50 [8]: 51.3 µM; LC50 (concentration giving 50% net cell kill) [9]: 58.9 µM
O=C1Nc2ccccc2/C1=C\c1c(Cl)n(CCCc2ccccc2)c2ccccc12 | 16.6 | 75.9 | 14.1 | 72.4 | 12 | 60.3 | 13.8 | 10 | 72.4 | 19.1 |  | 12 | 13.8 | 67.6 | 8.91 | 50.1 |  |  | 67.6 | 72.4 | 
O=C1/C(=C/c2c(Cl)[nH]c3ccccc23)c2ccccc2N1Cc1ccccc1 | 4.9 | 69.2 | 6.61 | 85.1 | 4.17 | 79.4 | 5.25 | 4.17 | 56.2 | 6.17 |  | 9.12 | 5.13 | 61.7 | 2.95 | 21.4 |  |  | 77.6 | 79.4 | 
O=C1Nc2ccc(O)cc2/C1=C\c1c(Cl)n(CCc2ccccc2)c2ccccc12 | 10.5 | 52.5 | 7.08 | 50.1 | 9.77 | 33.9 | 9.33 | 3.98 | 25.1 | 6.76 | 47.9 | 9.12 | 7.08 | 28.2 | 3.39 | 77.6 | 95.5 | 72.4 | 55 | 64.6 | LC50 [4]: 95.5 µM; LC50 [7]: 95.5 µM; LC50 [8]: 74.1 µM
COc1ccc2c(c1)/C(=C\c1c(Cl)n(C/C=C/c3ccccc3)c3ccccc13)C(=O)N2 | 2.04 |  | 2.24 | 37.1 | 1.32 | 21.9 | 1.91 | 1.86 | 36.3 | 2.09 | 16.2 | 2.09 | 2.4 | 38.9 | 2 |  |  |  | 30.2 | 41.7 | 
COc1ccc(OC)c2c1NC(=O)/C2=C/c1c(Cl)[nH]c2ccccc12 | 2.75 | 13.5 | 3.55 | 22.4 | 2.24 | 8.91 | 3.39 | 1.62 | 12.6 | 3.47 | 19.9 | 2.51 | 3.39 | 16.2 | 1.51 | 56.2 | 44.7 | 33.9 | 16.2 | 15.1 | LC50 [2]: 74.1 µM; LC50 [4]: 53.7 µM; CC50 [5]: 64.6 µM; CC50 [6]: 51.3 µM; LC50 [7]: 41.7 µM; LC50 [8]: 46.8 µM
